Here are results for 17 molecules from ChEMBL document CHEMBL1139485, “Tricyclic pyrazoles. 3. Synthesis, biological evaluation, and molecular modeling of analogues of the cannabinoid antagonist 8-chloro-1-(2',4'-dichlorophenyl)-N-piperidin-1-yl-1,4,5,6-tetrahydrobenzo[6,7]cyclohepta[1,2-c]pyrazole-3-carboxamide” (J Med Chem, 2005).

Activity calls are given as the source filed them. The rule behind the calls is not given here. A value given as a limit tells only on which side of the number the result lay.

Experiment [1] has as its target Cannabinoid receptor (Mus musculus) (UniProt P47746+P47936). The experiment is described as follows: Selectivity for CB1 receptor over CB2 receptor in CD1 mouse. The class given is protein assay.
The target in the next experiment is Cannabinoid receptor 2 (Mus musculus, UniProt P47936). The experiment is described as follows: Displacement of [3H]CP-55940 from CB2 receptor in CD1 mouse spleen. The class given is tissue-based. A digest of the protocol:
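Membranes from male CD-1 mouse brain (minus cerebellum) for CB1 or spleen for CB2, prepared in ice-cold TME buffer (50 mM Tris-HCl, 1 mM EDTA, 3.0 mM MgCl2, pH 7.4). Filtration, scintillation counting. IC50 from sigmoid fit converted to Ki. Triplicate, ≥5 experiments.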

Another experiment deals with Cannabinoid receptor 1 (Mus musculus, UniProt P47746). Kind of experiment: Displacement of [3H]CP-55940 from CB1 receptor in CD1 mouse brain. Format: tissue-based. The gist of the method: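 Membranes from male CD-1 mouse brain (minus cerebellum) for CB1 or spleen for CB2, prepared in ice-cold TME buffer (50 mM Tris-HCl, 1 mM EDTA, 3.0 mM MgCl2, pH 7.4). 30–80 μg protein incubated with 0.5–1 nM [3H]CP-55,940, 1 h, 30 °C, with 5 mg/mL fatty-acid-free BSA. Nonspecific binding defined by 1 μM CP-55,940. Filtration, scintillation counting. IC50 from sigmoid fit converted to Ki. Triplicate, ≥5 experiments.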
Sequence of Cannabinoid receptor 1 (P47746 whole entry): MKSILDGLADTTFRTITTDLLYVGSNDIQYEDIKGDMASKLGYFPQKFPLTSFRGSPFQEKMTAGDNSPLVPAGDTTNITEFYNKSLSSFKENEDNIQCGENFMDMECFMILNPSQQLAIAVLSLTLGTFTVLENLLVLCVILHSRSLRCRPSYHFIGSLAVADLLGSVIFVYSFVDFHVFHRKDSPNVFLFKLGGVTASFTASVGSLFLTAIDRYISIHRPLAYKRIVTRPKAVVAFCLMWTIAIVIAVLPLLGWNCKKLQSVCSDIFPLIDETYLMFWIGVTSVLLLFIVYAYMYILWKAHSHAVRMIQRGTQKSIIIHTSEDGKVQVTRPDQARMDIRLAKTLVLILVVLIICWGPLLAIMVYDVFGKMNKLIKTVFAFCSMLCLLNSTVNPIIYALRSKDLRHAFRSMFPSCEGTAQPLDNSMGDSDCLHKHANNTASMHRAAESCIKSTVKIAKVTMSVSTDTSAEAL

Experiment [2] concerns Mus musculus. The experiment is described as follows: Effect on upper gastrointestinal motility in CD1 mouse at 0.1 mg/kg, ip. The class given is functional, organism-based. Details: dose 0.1 mg/kg. A digest of the protocol:
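Male CD-1 mice (20–35 g), n = 15–20 per group. Drug in saline with 0.1% Tween-80 (12.5 mL/kg) given ip 30 min before intragastric red carmine (6 wt %/v in 0.5% methylcellulose, 0.3 mL/mouse). Mice killed 20 min later. Distance reached by the marker head expressed as % of small intestine length (pylorus to ileocaecal junction). Mean ± SEM.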

In experiment [3] the test system is Mus musculus. The experiment is described as follows: Reversal of 0.5 mg/kg WIN-55212-2-induced inhibitory effect on upper gastrointestinal motility in CD1 mouse at 0.1 mg/kg ip. Format: functional, organism-based. The gist of the method: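 Male CD-1 mice, n = 15–20 per group. Test drug 0.1 mg/kg ip given 10 min before WIN 55,212-2 (0.5 mg/kg ip), both in saline with 0.1% Tween-80. Intragastric carmine marker 20 min after agonist; mice killed 20 min later. Transit measured as % of small intestine length travelled by marker. ANOVA with Newman–Keuls test.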

Experiment [4] concerns Mus musculus. The experiment is described as follows: Increase in upper gastrointestinal motility in CD1 mouse at 0.5 to 1 mg/kg, ip. The settings on record: dose mg/kg 0.5-1; route intraperitoneal. The class given is functional. The gist of the method: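 Male CD-1 mice (20–35 g), n = 15–20 per group. Compound given ip in saline with 0.1% Tween-80, 30 min before intragastric red carmine marker (6% suspension in 0.5% methylcellulose, 0.3 mL/mouse). Killed 20 min later. Distance travelled by the marker head expressed as % of small-intestine length (pylorus to ileocaecal junction). Group mean ± SEM versus vehicle-treated mice, by ANOVA/Newman–Keuls.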

Sequence of Cannabinoid receptor (Mus musculus) (P47746 whole entry, looked up): as the sequence (P47746 whole entry) above
Sequence of Cannabinoid receptor (Mus musculus) (P47936 whole entry, looked up): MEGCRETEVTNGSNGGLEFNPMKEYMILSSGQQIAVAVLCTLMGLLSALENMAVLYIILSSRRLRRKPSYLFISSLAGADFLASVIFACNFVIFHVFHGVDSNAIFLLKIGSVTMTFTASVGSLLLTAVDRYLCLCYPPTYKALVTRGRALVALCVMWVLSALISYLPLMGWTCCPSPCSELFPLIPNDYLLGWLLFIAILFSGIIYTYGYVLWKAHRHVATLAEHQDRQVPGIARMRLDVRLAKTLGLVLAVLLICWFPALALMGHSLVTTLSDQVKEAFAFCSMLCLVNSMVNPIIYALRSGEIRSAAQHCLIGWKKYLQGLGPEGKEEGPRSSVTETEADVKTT
Sequence of Cannabinoid receptor 2 (P47936 whole entry): as the sequence (P47936 whole entry, looked up) above

The term Ki denotes a measure of affinity in units of concentration, obtained from inhibition or displacement. As for `O=C(NC1CCCCC1)c1nn(-c2ccc(Cl)cc2Cl)c2c1CCCc1cc(Cl)ccc1-2`, the Ratio Ki in experiment [1] was 2.16. The values for the Ki at Cannabinoid receptor 2 and on Cannabinoid receptor 1 were 0.65 nM (antagonist) and 0.3 nM (antagonist), respectively.

Turning to `O=C(NN1CCCCC1)c1nn(-c2ccc(Cl)cc2Cl)c2c1Cc1cc(Cl)ccc1-2`, in experiment [1], the Ratio Ki came out at 0.000166. The Ki was 0.34 nM (antagonist) on Cannabinoid receptor 2 and 2050 nM (antagonist) on Cannabinoid receptor 1.

On to `COc1ccc(NC(=O)c2nn(-c3ccc(Cl)cc3Cl)c3c2CCCc2cc(Cl)ccc2-3)cc1`, for which the Ratio Ki in experiment [1] came to 3300. Besides, the values for the Ki on Cannabinoid receptor 2 and at Cannabinoid receptor 1 were 43.3 nM (antagonist) and 0.013 nM (antagonist), respectively.

Consider `Cc1ccc(NC(=O)c2nn(-c3ccc(Cl)cc3Cl)c3c2CCCc2cc(Cl)ccc2-3)cc1`, for which the Ratio Ki in experiment [1] worked out at 11.3. Also, the figures for the Ki on Cannabinoid receptor 2 and on Cannabinoid receptor 1 were 65 nM (antagonist) and 5.74 nM (antagonist), respectively.

For `O=C(NN1CCCCC1)c1nn(-c2ccc(Cl)cc2Cl)c2c1CCCc1ccc(Cl)cc1-2`, the Ratio Ki in experiment [1] is 0.86. Further, the Ki was 26.8 nM (antagonist) at Cannabinoid receptor 2 and 31.2 nM (antagonist) at Cannabinoid receptor 1.

`O=C(NN1CCCC1)c1nn(-c2ccc(Cl)cc2Cl)c2c1CCCc1cc(Cl)ccc1-2`: the Ratio Ki in experiment [1] was determined as 11200. Moreover, the Ki on Cannabinoid receptor 2 was 45 nM (antagonist); at Cannabinoid receptor 1, 0.004 nM (antagonist).

As for `O=C(NN1CCCCC1)c1nn(-c2ccc(Cl)cc2Cl)c2c1CCCc1c(Cl)cccc1-2`, the Ratio Ki in experiment [1] is 3.21. In addition, the Ki on Cannabinoid receptor 2 was 31.6 nM (antagonist); on Cannabinoid receptor 1, 9.84 nM (antagonist).

With `Cc1ccc2c(c1)CCCc1c(C(=O)NN3CCCCC3)nn(-c3ccc(Cl)cc3Cl)c1-2`, in experiment [1], the Ratio Ki came to 88.5. Also, the values for the Ki on Cannabinoid receptor 2 and on Cannabinoid receptor 1 were 0.46 nM (antagonist) and 0.0052 nM (antagonist), respectively.

Consider `O=C(NN1CCCCC1)c1nn(-c2ccc(Cl)cc2Cl)c2c1CCCc1cc(Cl)ccc1-2`, for which the Ratio Ki in experiment [1] stood at 60000. For the same molecule, the Ki on Cannabinoid receptor 2 is recorded as 21 nM (antagonist); at Cannabinoid receptor 1 it was 0.00035 nM (antagonist).

`O=C(NN1CCCCC1)c1nn(-c2ccc(Cl)cc2Cl)c2c1CCCc1ccccc1-2`: in experiment [1], the Ratio Ki amounted to 0.11. For the same molecule, the Ki at Cannabinoid receptor 2 was 18.1 nM (antagonist); on Cannabinoid receptor 1, 168 nM (antagonist).

Take `Cc1ccc2c(c1)CCCc1c(C(=O)NN3CCCC3)nn(-c3ccc(Cl)cc3Cl)c1-2`: the Ratio Ki in experiment [1] amounted to 3510. The Ki at Cannabinoid receptor 2 was 386 nM (antagonist); on Cannabinoid receptor 1, 0.11 nM (antagonist).

On to `O=C(NN1CCCCCC1)c1nn(-c2ccc(Cl)cc2Cl)c2c1CCCc1cc(Cl)ccc1-2`, for which the Ratio Ki in experiment [1] was 2000. Also, the Ki at Cannabinoid receptor 2 is reported as 2 nM (antagonist); at Cannabinoid receptor 1, 0.001 nM (antagonist). The result with Mus musculus [2] was inactive. Moreover, the outcome in the experiment on Mus musculus [3] was Active. This molecule yielded an Activity in the experiment on Mus musculus [4] of 65%.

As to `O=C(Nc1ccc(Cl)c(Cl)c1)c1nn(-c2ccc(Cl)cc2Cl)c2c1CCCc1cc(Cl)ccc1-2`, the Ki was more than 500 nM at Cannabinoid receptor 2 and 25.8 nM (antagonist) at Cannabinoid receptor 1.

In the case of `O=C(NN1CCCCC1)c1nn(-c2ccc(Cl)cc2Cl)c2c1CCCc1cc(Br)ccc1-2`, the Ratio Ki in experiment [1] is 4620. The Ki at Cannabinoid receptor 2 is listed as 37 nM (antagonist); at Cannabinoid receptor 1 it was 0.008 nM (antagonist).

`O=C(Nc1ccccc1)c1nn(-c2ccc(Cl)cc2Cl)c2c1CCCc1cc(Cl)ccc1-2`: in experiment [1], the Ratio Ki is 0.33. Besides, the Ki on Cannabinoid receptor 2 was 1.45 nM (antagonist); on Cannabinoid receptor 1, 4.35 nM (antagonist).

As for `O=C(NN1CCCCC1)c1nn(-c2ccc(Cl)cc2Cl)c2c1CCc1cc(Cl)ccc1-2`, the Ratio Ki in experiment [1] came out at 15.3. The Ki was 227 nM (antagonist) at Cannabinoid receptor 2 and 14.8 nM (antagonist) on Cannabinoid receptor 1.

With `O=C(Nc1ccc(Cl)cc1)c1nn(-c2ccc(Cl)cc2Cl)c2c1CCCc1cc(Cl)ccc1-2`, in experiment [1], the Ratio Ki stood at 31.6. In addition, the Ki is 79 nM (antagonist) at Cannabinoid receptor 2 and 2.5 nM (antagonist) at Cannabinoid receptor 1.
